Laboratory results: ChEMBL document CHEMBL4014325
Values belong to the molecule of their own block, whether it stands above or below them. Calls of active or inactive are those of the source. The rule behind the calls is not given here.

Assays:
[1] = Drug level in aqueous solution treated with 2-(2-Bromo-2,2-difluoro-acetylamino)-5,6,7,8-tetrahydro-4H-cyclohepta[b]thiophene-3-carboxylicacid-o-tolylamide after 3 days by ESI-LCMS analysis
Procedure, shortened: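 Duplicate samples of 100 μM compound in H₂O (20% DMSO) with 100 μM 5-chloro-3-phenyl-2,1-benzisoxazole as internal standard. Kept at 25 °C for 3 days and analysed daily by ESI-LCMS for the parent compound and the oxalamic acid degradation product.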

[2] = target: T1, Anoctamin-1 (Homo sapiens) (UniProt Q5XXA6); test: (§1) Inhibition of human TMEM16A expressed in FRT cells co-expressing iodide sensitive fluorescent protein YFP-H148Q/I152L/F46L assessed as reduction in ATP-induced Ca2+ activation-mediated chloride current by measuring decrease in iodide influx preincubated for 10 mins followed by ATP/iodide addition by fluorescence assay; assay type: cell-based
T1 sequence (whole entry): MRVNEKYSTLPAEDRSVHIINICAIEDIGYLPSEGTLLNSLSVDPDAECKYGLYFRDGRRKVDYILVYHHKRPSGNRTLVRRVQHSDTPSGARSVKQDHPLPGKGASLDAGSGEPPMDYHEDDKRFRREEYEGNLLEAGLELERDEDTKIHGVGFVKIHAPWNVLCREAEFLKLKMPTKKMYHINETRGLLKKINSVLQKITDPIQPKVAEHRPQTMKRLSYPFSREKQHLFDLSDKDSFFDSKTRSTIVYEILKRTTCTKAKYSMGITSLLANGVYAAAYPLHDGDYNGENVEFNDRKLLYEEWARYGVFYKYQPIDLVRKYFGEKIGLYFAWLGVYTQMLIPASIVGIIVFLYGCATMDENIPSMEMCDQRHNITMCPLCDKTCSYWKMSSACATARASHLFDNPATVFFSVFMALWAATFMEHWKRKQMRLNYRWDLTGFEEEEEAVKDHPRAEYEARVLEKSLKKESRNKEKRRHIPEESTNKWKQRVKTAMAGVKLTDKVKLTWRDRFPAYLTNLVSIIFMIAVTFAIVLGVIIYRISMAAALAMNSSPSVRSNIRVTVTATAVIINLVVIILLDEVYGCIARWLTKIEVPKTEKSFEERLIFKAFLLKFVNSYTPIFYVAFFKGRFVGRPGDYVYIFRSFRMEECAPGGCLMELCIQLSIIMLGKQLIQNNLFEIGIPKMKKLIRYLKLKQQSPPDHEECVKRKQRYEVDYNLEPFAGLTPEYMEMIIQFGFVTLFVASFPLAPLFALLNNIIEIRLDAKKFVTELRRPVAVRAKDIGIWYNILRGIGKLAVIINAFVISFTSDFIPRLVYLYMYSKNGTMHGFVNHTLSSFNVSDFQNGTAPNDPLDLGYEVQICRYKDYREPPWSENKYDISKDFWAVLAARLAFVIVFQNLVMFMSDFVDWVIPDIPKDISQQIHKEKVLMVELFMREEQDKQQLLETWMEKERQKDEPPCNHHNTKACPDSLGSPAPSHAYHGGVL
Procedure, shortened: (§2)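 FRT cells stably expressing human TMEM16A and YFP, plated at 20,000 cells/well and used 24–48 h later. An equal volume of 140 mM I⁻ solution containing 300 μM ATP was added, and reading continued 12 s at 400 ms/point. Initial I⁻ influx rate fitted by nonlinear regression; IC₅₀ from concentration-inhibition data.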

[3] = Inhibition of calcium activated chloride channel in ATP-activated human HT-29 cells expressing YFP-H148Q/152L assessed as reduction in iodide influx preincubated for 10 mins followed by ATP addition by fluorescence assay
Procedure, shortened: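 Endogenous non-TMEM16A CaCC in HT-29 cells expressing YFP, read by plate reader. Initial rate of I⁻ influx taken as a linear measure of channel function. IC₅₀ from concentration-inhibition data; n=3.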

[4] = target: Cystic fibrosis transmembrane conductance regulator (Homo sapiens) (UniProt P13569); test: Inhibition of human wild type CFTR expressed in FRT cells co-expressing halide sensitive YFP-H148Q assessed as reduction in forskolin induced cAMP activated chloride conductance by measuring decrease in iodide influx after 15 mins by fluorescence assay; assay type: cell-based
Cystic fibrosis transmembrane conductance regulator (Homo sapiens), sequence (P13569 whole entry, looked up): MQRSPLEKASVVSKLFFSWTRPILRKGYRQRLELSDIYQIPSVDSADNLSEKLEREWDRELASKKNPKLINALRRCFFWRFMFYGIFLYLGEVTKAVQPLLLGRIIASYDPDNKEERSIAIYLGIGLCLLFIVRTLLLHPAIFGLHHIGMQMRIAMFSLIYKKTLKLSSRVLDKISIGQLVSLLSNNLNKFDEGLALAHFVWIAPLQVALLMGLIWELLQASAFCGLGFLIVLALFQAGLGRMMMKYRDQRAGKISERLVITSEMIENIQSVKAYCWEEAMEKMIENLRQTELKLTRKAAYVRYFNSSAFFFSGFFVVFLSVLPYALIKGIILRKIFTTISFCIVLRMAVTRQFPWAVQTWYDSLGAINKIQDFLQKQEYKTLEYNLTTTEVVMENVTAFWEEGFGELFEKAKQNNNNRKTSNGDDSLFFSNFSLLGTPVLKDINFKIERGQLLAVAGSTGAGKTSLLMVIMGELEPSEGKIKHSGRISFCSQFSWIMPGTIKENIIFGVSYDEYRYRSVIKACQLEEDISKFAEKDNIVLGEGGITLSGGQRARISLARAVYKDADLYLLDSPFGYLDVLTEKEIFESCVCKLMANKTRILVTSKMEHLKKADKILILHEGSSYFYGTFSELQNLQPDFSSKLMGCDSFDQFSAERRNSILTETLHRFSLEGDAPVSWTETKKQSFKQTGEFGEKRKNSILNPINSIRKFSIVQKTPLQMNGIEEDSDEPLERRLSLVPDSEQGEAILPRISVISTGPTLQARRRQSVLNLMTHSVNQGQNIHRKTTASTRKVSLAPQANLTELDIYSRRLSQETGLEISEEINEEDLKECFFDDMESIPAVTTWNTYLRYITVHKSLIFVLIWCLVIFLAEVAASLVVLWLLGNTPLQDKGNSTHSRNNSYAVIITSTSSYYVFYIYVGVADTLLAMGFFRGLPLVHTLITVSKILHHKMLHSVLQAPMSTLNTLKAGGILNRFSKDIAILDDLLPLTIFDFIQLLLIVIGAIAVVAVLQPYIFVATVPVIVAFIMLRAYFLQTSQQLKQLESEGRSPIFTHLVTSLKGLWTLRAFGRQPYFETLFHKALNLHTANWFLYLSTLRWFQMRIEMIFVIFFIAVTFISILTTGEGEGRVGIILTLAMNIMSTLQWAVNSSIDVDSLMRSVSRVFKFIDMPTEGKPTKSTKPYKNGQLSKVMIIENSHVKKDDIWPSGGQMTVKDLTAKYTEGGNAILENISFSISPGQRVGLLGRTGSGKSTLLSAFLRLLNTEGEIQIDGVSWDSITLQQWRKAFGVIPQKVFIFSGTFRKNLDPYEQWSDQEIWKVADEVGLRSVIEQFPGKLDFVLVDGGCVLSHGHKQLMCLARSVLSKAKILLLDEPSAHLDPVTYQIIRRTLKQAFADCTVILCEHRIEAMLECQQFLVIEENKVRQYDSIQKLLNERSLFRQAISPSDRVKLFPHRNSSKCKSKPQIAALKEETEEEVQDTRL
Procedure, shortened: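 FRT cells co-expressing YFP and wild-type CFTR, washed with PBS. Incubated 15 min with compound in PBS containing 20 μM forskolin. Plate reader baseline 2 s, then 12 s after rapid addition of I⁻-containing solution; initial I⁻ influx rate computed.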

[5] = Cytotoxicity against human HT-29 cells assessed as cell survival at 5 uM after 8 hrs by alamar blue assay relative to control; assay type: cell-based; conditions: read-out: Survival
Procedure, shortened: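 Cells cultured overnight, then exposed to compound at 5 μM for 8 h. Viability read by Alamar Blue per kit instructions. Table reports n=3.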

Liver = test: Metabolic stability in rat liver microsomes at 10 uM after 180 mins in presence of NADPH by LC/MS analysis; assay type: ADME, microsome; conditions: 3 h
Procedure, shortened: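 10 μM compound shaken at 37 °C with rat liver microsomes (1 mg protein/mL) in 100 mM potassium phosphate buffer with 1 mM NADPH, sampled at 2–180 min. Quenched on ice with ice-cold ethyl acetate, centrifuged, supernatant dried and redissolved. Parent compound quantified by C₁₈ reverse-phase LC/MS (5–95% acetonitrile gradient); mean ± SEM, n=3.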

[6] = Solubility of compound in DMSO; assay type: physicochemical
Anoctamin-1 [7] = target: T2, Anoctamin-1 (Homo sapiens, UniProt Q5XXA6); test: as §1; assay type: cell-based; procedure, shortened: as §2
T2 sequence (Q5XXA6 whole entry): T1 sequence (whole entry)

Anoctamin-1 [8] = target: T2, Anoctamin-1; test: Inhibition of human TMEM16A expressed in FRT cells assessed as reduction of ATP-induced in chloride conductance preincubated for 5 mins followed by ATP addition by short-circuit current assay; assay type: cell-based
Anoctamin-2 [9] = target: T3, Anoctamin-2 (Homo sapiens, UniProt Q9NQ90); test: Inhibition of TMEM16B (unknown origin) expressed in FRT cells assessed as reduction of ATP-induced chloride conductance preincubated for 20 mins followed by ATP addition by short-circuit current assay; assay type: cell-based
T3 sequence (Q9NQ90 whole entry): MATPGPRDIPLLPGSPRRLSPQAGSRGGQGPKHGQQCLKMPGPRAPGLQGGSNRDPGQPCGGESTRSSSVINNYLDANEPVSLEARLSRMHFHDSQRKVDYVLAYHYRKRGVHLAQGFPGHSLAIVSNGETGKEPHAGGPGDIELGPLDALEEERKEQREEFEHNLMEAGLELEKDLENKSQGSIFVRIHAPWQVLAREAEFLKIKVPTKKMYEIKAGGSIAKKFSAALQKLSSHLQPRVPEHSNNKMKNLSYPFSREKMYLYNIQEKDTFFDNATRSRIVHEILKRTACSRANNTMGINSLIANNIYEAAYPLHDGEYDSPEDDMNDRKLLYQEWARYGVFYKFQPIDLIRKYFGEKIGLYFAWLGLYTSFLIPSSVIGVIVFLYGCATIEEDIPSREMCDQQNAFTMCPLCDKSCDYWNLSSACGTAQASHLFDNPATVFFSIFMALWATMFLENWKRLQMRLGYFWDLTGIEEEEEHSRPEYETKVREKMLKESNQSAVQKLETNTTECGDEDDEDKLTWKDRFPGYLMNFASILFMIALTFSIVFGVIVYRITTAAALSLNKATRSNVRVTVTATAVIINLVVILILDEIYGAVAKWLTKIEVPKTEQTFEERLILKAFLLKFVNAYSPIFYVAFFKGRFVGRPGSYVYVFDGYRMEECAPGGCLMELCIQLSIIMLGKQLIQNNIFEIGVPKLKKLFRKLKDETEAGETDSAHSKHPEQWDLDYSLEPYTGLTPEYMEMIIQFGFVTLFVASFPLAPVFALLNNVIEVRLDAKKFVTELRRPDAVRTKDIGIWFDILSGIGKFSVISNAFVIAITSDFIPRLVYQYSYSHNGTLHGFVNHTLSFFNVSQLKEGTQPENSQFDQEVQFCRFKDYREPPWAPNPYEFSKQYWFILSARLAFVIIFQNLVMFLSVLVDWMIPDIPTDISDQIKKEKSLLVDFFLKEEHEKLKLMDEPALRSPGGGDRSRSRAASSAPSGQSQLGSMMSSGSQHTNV

Anoctamin-1 [10] = target: T2, Anoctamin-1; test: Inhibition of TMEM16A (unknown origin) expressed in Xenopus laevis oocytes at -60 mV holding potential by voltage-clamp assay
Anoctamin-2 [11] = target: T3, Anoctamin-2; test: as §1, with “TMEM16B” for “TMEM16A”; assay type: cell-based
Procedure, shortened: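 FRT cells co-expressing YFP and TMEM16B, given compound for 10 min, then I⁻ solution with ATP added. Fluorescence read by plate reader; initial I⁻ influx rate computed. IC₅₀ from concentration-inhibition data; n=3.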

SMILES: Cc1ccccc1NC(=O)c1c(NC(=O)C(=O)F)sc2c1CCCCC2
Drug metabolism [1]: Metabolite detected

SMILES: Cc1ccccc1NC(=O)c1c(NC(=O)C(F)(F)F)sc2c1CCCCC2
inhibition [2]: Dose-dependent effect
IC50 [3]: 4 µM
inhibition [4]: inactive
viability at 8 h, 5 µM [5]: 99%

SMILES: Cc1ccccc1NC(=O)c1c(NC(=O)C(=O)O)sc2c1CCCCC2
Drug metabolism [1]: Metabolite detected

Stability (Liver): Unstable
inhibition [4]: inactive
SMILES: COc1ccccc1/C=N/NC(=O)COc1ccc(Cl)cc1C

SMILES: Cc1ccccc1NC(=O)c1c(NC(=O)C(O)(F)F)sc2c1CCCCC2
Drug metabolism [1]: Metabolite detected

solubility [6]: Insoluble
SMILES: O=C(Nc1ccccc1OC(F)(F)F)c1c(NC(=O)C(F)(F)Cl)sc2c1CCC2

SMILES: Cc1ccccc1NC(=O)c1c(NC(=O)C(F)(F)Cl)sc2c1CCCCC2
inhibition [4]: inactive
viability at 8 h, 5 µM [5]: 98%

IC50 (Anoctamin-1 [7]): > 20 µM
SMILES: CCC(=O)Nc1sc2c(c1C(=O)Nc1ccccc1OC(F)(F)F)CCCCC2

IC50 (Anoctamin-1 [7]): > 20 µM
SMILES: CCC(=O)Nc1sc2c(c1C(=O)Nc1ccccc1C)CCCCC2

inhibition [4]: inactive
SMILES: O=C(Nc1ccc(F)cc1)c1c(NC(=O)C(F)(F)I)sc2c1CCCCC2

SMILES: CCc1c(C)nc(SCC(=O)Nc2nc(-c3ccc(OC)cc3)cs2)nc1O
IC50 (Anoctamin-1 [8]): 1 µM
IC50 (Anoctamin-2 [9]): 4 µM
inhibition [4]: inactive
viability at 8 h, 5 µM [5]: 97%

SMILES: Cc1ccccc1NC(=O)c1c(NC(=O)C(F)(F)I)sc2c1CCCCC2
inhibition [4]: inactive
viability at 8 h, 5 µM [5]: 96%

inhibition [4]: inactive
SMILES: O=C(Nc1ccccc1)c1c(NC(=O)C(F)(F)F)sc2c1CCCCC2

solubility [6]: Insoluble
SMILES: O=C(Nc1ccccc1OC(F)(F)F)c1c(NC(=O)C(F)(F)Br)sc2c1CCC2

SMILES: COc1cc(Nc2ccc([N+](=O)[O-])cc2C(=O)O)cc2ccccc12
IC50 (Anoctamin-1 [8]): 1.6 µM
IC50 (Anoctamin-1 [10]): 0.08 µM
IC50 [3]: > 20 µM
IC50 (Anoctamin-2 [11]): 13 µM
inhibition [4]: inactive
viability at 8 h, 5 µM [5]: 100%
